Measurements collected from several papers.
Compare with care: the assays were run in different laboratories.
Observed: metabolic stability

| Compound | system | setting | measurement | value |
| --- | --- | --- | --- | --- |
| Cc1ccc(Nc2cnnc3ccc(-c4ccc(N5CCCN(C)CC5)cc4)cc23)cn1 | rat, hepatocytes |  | hepatocyte CLint | 10 µL/min/10⁶ cells |
| C[C@]1(O)CCCN(c2nc(Nc3ccc(S(=O)(=O)N[C@H]4CC[C@H](CN5CCN(c6ccc(C7CCC(=O)NC7=O)c(F)c6)CC5)CC4)cc3F)ncc2C(F)(F)F)C1 (stereo partly shown) | rat, liver microsomes | 1 µM | scaled CLint | < 1.26 L/h/kg |
| Cc1ccc(C(C)(C)c2ccc(NC(=O)CN(C)c3ccccc3N3CCCC3=O)cc2)cc1 | rat, hepatocytes |  | hepatocyte CLint | 63 µL/min/10⁶ cells |
| CCOCC(=O)N1CCC[C@H](C(=O)NCc2nc(-c3ccc(C#N)nc3)cs2)C1 | male Sprague-Dawley rat, liver microsomes | 0.5 µM | microsomal CLint | 11 µL/min/mg |
| CNS(=O)(=O)c1ccc(Nc2ncc(C(F)(F)F)c(N3CCC[C@](C)(O)C3)n2)c(C)c1 | rat, liver microsomes | 1 µM | scaled CLint | 2.4 L/h/kg |
| Cc1ccc(-c2csc(CNC(=O)[C@H]3CCCN(C(=O)[C@H]4CCC(C)(C)O4)[C@H]3C)n2)cn1 | male Sprague-Dawley rat, liver microsomes | 0.5 µM | microsomal CLint | 197 µL/min/mg |
| Cc1ccc(N(c2ccc(NC(=O)CN(C)c3ccccc3N3CCCC3=O)cc2)C(C)C)cc1 | rat, hepatocytes |  | hepatocyte CLint | > 92 µL/min/10⁶ cells |
| N#Cc1ccc(-c2csc(CNC(=O)[C@H]3CCCN(C(=O)COCCF)C3)n2)cc1 | male Sprague-Dawley rat, liver microsomes | 0.5 µM | microsomal CLint | 40 µL/min/mg |
| N#Cc1ccc(C[C@H](NC(=O)c2cc3cc(F)ccc3[nH]2)C(=O)N2CCc3ccccc32)cc1 | rat, liver microsomes | 10 µM, pH 7.4 | microsomal CLint | 9.1 µL/min/mg |
| Cc1cc(S(=O)(=O)N[C@]2(C)C[C@@H](N3CCN(CC4CCN(c5ccc6c(c5F)n(C)c(=O)n6C5CCC(=O)NC5=O)CC4)CC3)C2)ccc1Nc1ncc(C(F)(F)F)c(N2CCC[C@](C)(O)C2)n1 (stereo partly shown) | rat, liver microsomes | 1 µM | scaled CLint | < 1.26 L/h/kg |
| CCONC(=O)N1CCC[C@H](C(=O)NCc2nc(-c3ccccc3)cs2)C1 | male Sprague-Dawley rat, liver microsomes | 0.5 µM | microsomal CLint | 31 µL/min/mg |
| Cc1cc(S(=O)(=O)NC2CC(N3CCN(CC4CCN(c5cccc6c5n(C)c(=O)n6C5CCC(=O)NC5=O)CC4)C4(CC4)C3)C2)ccc1Nc1ncc(C(F)(F)F)c(N2CCC[C@](C)(O)C2)n1 (stereo partly shown) | rat, liver microsomes | 1 µM | scaled CLint | < 1.26 L/h/kg |
| NCCOCC(=O)N1CCC[C@H](C(=O)NCc2nc(-c3ccc(C(F)(F)F)cc3)cs2)C1 | male Sprague-Dawley rat, hepatocytes | 0.5 µM | scaled CLint | < 0.252 L/h/kg |
| Cc1ccc(N(C)c2ccc(NC(=O)CN(C)c3cccnc3N3CCCC3=O)cc2)cc1 | rat, hepatocytes |  | hepatocyte CLint | > 92 µL/min/10⁶ cells |
| Cc1nnc(-c2ccc3ccn(CC(=O)Nc4ccccc4Cl)c3c2)o1 | rat, hepatocytes |  | hepatocyte CLint | > 92 µL/min/10⁶ cells |
| Cc1cc(S(=O)(=O)NC2CCC(CC3CCN(c4ccc(C5CCC(=O)NC5=O)cc4)CC3)CC2)ccc1Nc1ncc(C(F)(F)F)c(N2CCC[C@](C)(O)C2)n1 (stereo partly shown) | rat, liver microsomes | 1 µM | scaled CLint | < 1.26 L/h/kg |
| Cc1ccc(Oc2ccc(NC(=O)CN(C)c3ccccc3N3CCCC3=O)cc2)cc1 | rat, hepatocytes |  | hepatocyte CLint | > 92 µL/min/10⁶ cells |
| CNS(=O)(=O)c1ccc(Nc2ncc(C(F)(F)F)c(N3CCC(C)(O)CC3)n2)c(C)c1 | rat, liver microsomes | 1 µM | scaled CLint | 2.28 L/h/kg |
| O=C(NCc1nc(-c2ccc(C(F)(F)F)cc2)cs1)[C@H]1CCCN(C(=O)CO[C@H]2CCCNC2)C1 | male Sprague-Dawley rat, liver microsomes | 0.5 µM | microsomal CLint | 3.6 µL/min/mg |
